From ChEMBL document CHEMBL3616432, “(+)-Dehydroabietylamine derivatives target triple-negative breast cancer” (Eur J Med Chem, 2015)
Activity calls are given as the source filed them. The rule behind the calls is not given here.

What was measured:
[1] = tested on: MDA-MB-231; test: Induction of apoptosis in human triple-negative MDA-MB-231 cells assessed as increase in DR5 level after 12 hrs by western blot analysis; type: functional, cell-based
[2] = tested on: MDA-MB-231; test: Induction of apoptosis in human triple-negative MDA-MB-231 cells assessed as necrotic cells after 12 hrs by Annexin V-FITC/propidium iodide staining-based flow cytometry (reference value: 0.1%); type: functional
[3] = tested on: MCF7; test: Antiproliferative activity against human ER-positive MCF7 cells after 72 hrs by CellTiter-Glo assay; type: functional, cell-based
[4] = tested on: MDA-MB-231; test: Induction of apoptosis in human triple-negative MDA-MB-231 cells assessed as cell shrinkage at 16 uM after 6 to 48 hrs by microscopic analysis; type: functional, cell-based
[5] = tested on: MDA-MB-231; test: Induction of DNA fragmentation in human triple-negative MDA-MB-231 cells at 8.5 uM by propidium iodide staining-based flow cytometry; type: functional, cell-based; settings: TDE = time-dependent effect
[6] = tested on: MDA-MB-231; test: Induction of apoptosis in human triple-negative MDA-MB-231 cells assessed as cell detachment at 16 uM after 6 to 48 hrs by microscopic analysis; type: functional, cell-based
[7] = Efflux ratio of permeability from basolateral to apical side over apical to basolateral side in human Caco2 cells; type: ADME, cell-based; settings: Caco-2
[8] = tested on: MDA-MB-231; test: Cell cycle arrest in human triple-negative MDA-MB-231 cells assessed as accumulation at G2/M phase at 8.5 uM after 12 hrs by propidium iodide staining-based flow cytometry (reference value: 20.40%); type: functional
[9] = Plasma protein binding in human; type: ADME, cell-free; settings: read-out: PPB (converted)
[10] = tested on: MDA-MB-231; test: Cell cycle arrest in human triple-negative MDA-MB-231 cells assessed as accumulation at S phase at 8.5 uM after 12 hrs by propidium iodide staining-based flow cytometry (reference value: 31.23%); type: functional
[11] = tested on: MDA-MB-231; test: Induction of apoptosis in human triple-negative MDA-MB-231 cells assessed as cell death at 16 uM after 6 to 48 hrs by microscopic analysis; type: functional, cell-based
[12] = tested on: MDA-MB-231; test: Induction of apoptosis in human triple-negative MDA-MB-231 cells assessed as increase in cleaved caspase-8 level after 6 to 12 hrs by western blot analysis; type: functional, cell-based
[13] = Half life in human plasma; type: ADME, cell-free
Outline: (§1)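 Compound stability incubated in human or mouse plasma; half-life determined, with known drugs as controls.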

[14] = Apparent permeability from apical to basolateral side in human Caco2 cells; type: ADME, cell-based; settings: Caco-2
[15] = Permeability of the compound at pH 7.4 by PAMPA assay; type: physicochemical; settings: read-out: permeability
[16] = Half life in mouse plasma; type: ADME, cell-free; outline: as §1
[17] = Permeability of the compound at pH 7.4 assessed as drug retention by PAMPA assay; type: physicochemical
[18] = Half life in mouse microsomes; type: ADME, Microsome
[19] = tested on: MDA-MB-231; test: Induction of apoptosis in human triple-negative MDA-MB-231 cells assessed as increase in cleaved PARP level by western blot analysis; type: functional, cell-based; settings: TDE = time-dependent effect
[20] = Plasma protein binding in mouse; type: ADME; settings: read-out: PPB (converted)
[21] = Intrinsic clearance in human microsomes; type: ADME, Microsome
[22] = Apparent permeability from basolateral to apical side in human Caco2 cells; type: ADME, cell-based; settings: Caco-2
[23] = tested on: MDA-MB-231; test: Induction of apoptosis in human triple-negative MDA-MB-231 cells assessed as late apoptotic cells after 12 hrs by Annexin V-FITC/propidium iodide staining-based flow cytometry (reference value: 3.7%); type: functional
[24] = tested on: MDA-MB-231; test: Induction of apoptosis in human triple-negative MDA-MB-231 cells assessed as early apoptotic cells after 12 hrs by Annexin V-FITC/propidium iodide staining-based flow cytometry (reference value: 3.1%); type: functional
[25] = tested on: MDA-MB-231; test: Induction of apoptosis in human triple-negative MDA-MB-231 cells assessed as viable cells after 12 hrs by Annexin V-FITC/propidium iodide staining-based flow cytometry (reference value: 93.1%); type: functional
[26] = tested on: MDA-MB-231; test: Antiproliferative activity against human triple-negative MDA-MB-231 cells at 9 uM after 72 hrs by CellTiter-Glo assay; type: functional, cell-based
[27] = tested on: MDA-MB-231; test: Induction of apoptosis in human triple-negative MDA-MB-231 cells assessed as increase in cleaved caspase-3 level after 6 to 12 hrs by western blot analysis; type: functional, cell-based
[28] = tested on: MDA-MB-231; test: Induction of apoptosis in human triple-negative MDA-MB-231 cells assessed as decrease in caspase-7 level after 6 to 12 hrs by western blot analysis; type: functional, cell-based
[29] = Half life in human microsomes; type: ADME, Microsome
[30] = tested on: MDA-MB-231; test: Induction of apoptosis in human triple-negative MDA-MB-231 cells assessed as increase in cleaved caspase-9 level after 6 to 12 hrs by western blot analysis; type: functional, cell-based
[31] = tested on: MDA-MB-231; test: Cell cycle arrest in human triple-negative MDA-MB-231 cells assessed as accumulation at G0/G1 phase at 8.5 uM after 12 hrs by propidium iodide staining-based flow cytometry (reference value: 48.36%); type: functional
[32] = Intrinsic clearance in mouse microsomes; type: ADME, Microsome
[33] = tested on: MDA-MB-231; test: Antiproliferative activity against human triple-negative MDA-MB-231 cells after 72 hrs by CellTiter-Glo assay; type: functional, cell-based
[34] = tested on: HEK293; test: Cytotoxicity against HEK293 cells at <= 50 uM after 72 hrs by CellTiter-Glo assay; type: cell-based; settings: human, hek293, 72 h
[35] = tested on: HepG2; test: Cytotoxicity against human HepG2 cells at <= 50 uM after 72 hrs by CellTiter-Glo assay; type: cell-based; settings: hepg2, 72 h
[36] = tested on: MDA-MB-231; test: Antiproliferative activity against human triple-negative MDA-MB-231 cells at <= 50 uM after 72 hrs by CellTiter-Glo assay; type: functional, cell-based
[37] = tested on: MDA-MB-231; test: Antiproliferative activity against human triple-negative MDA-MB-231 cells at 22 uM after 72 hrs by CellTiter-Glo assay; type: functional, cell-based
[38] = organism: Homo sapiens; test: Antiproliferative activity against human ER-positive MA11 cells at 48 uM after 72 hrs by CellTiter-Glo assay; type: functional
[39] = tested on: MCF7; test: Antiproliferative activity against human ER-positive MCF7 cells at 48 uM after 72 hrs by CellTiter-Glo assay; type: functional, cell-based
[40] = tested on: MDA-MB-231; test: Cell cycle arrest in human triple-negative MDA-MB-231 cells assessed as accumulation at G0/G1 phase at 30.0 uM after 12 hrs by propidium iodide staining-based flow cytometry (reference value: 48.36%); type: functional
[41] = tested on: MDA-MB-231; test: Induction of DNA fragmentation in human triple-negative MDA-MB-231 cells at 30 uM by propidium iodide staining-based flow cytometry; type: functional, cell-based
[42] = tested on: MDA-MB-231; test: Antiproliferative activity against human triple-negative MDA-MB-231 cells at 35 uM after 72 hrs by CellTiter-Glo assay; type: functional, cell-based
[43] = tested on: MDA-MB-231; test: Cell cycle arrest in human triple-negative MDA-MB-231 cells assessed as accumulation at S phase at 30.0 uM after 12 hrs by propidium iodide staining-based flow cytometry (reference value: 31.23%); type: functional
[44] = tested on: MDA-MB-231; test: Cell cycle arrest in human triple-negative MDA-MB-231 cells assessed as accumulation at G2/M phase at 30.0 uM after 12 hrs by propidium iodide staining-based flow cytometry (reference value: 20.40%); type: functional
[45] = tested on: MDA-MB-231; test: Cell cycle arrest in human triple-negative MDA-MB-231 cells assessed as accumulation at S phase at 2.5 uM after 12 hrs by propidium iodide staining-based flow cytometry (reference value: 31.23%); type: functional
[46] = tested on: MDA-MB-231; test: Cell cycle arrest in human triple-negative MDA-MB-231 cells assessed as accumulation at G0/G1 phase at 2.5 uM after 12 hrs by propidium iodide staining-based flow cytometry (reference value: 48.36%); type: functional
[47] = tested on: MDA-MB-231; test: Induction of apoptosis in human triple-negative MDA-MB-231 cells at 2.5 uM after 6 to 48 hrs by microscopic analysis; type: functional, cell-based
[48] = tested on: MDA-MB-231; test: Cell cycle arrest in human triple-negative MDA-MB-231 cells assessed as accumulation at G2/M phase at 2.5 uM after 12 hrs by propidium iodide staining-based flow cytometry (reference value: 20.40%); type: functional
[49] = tested on: MDA-MB-231; test: Cell cycle arrest in human triple-negative MDA-MB-231 cells assessed as accumulation at S phase at 28.5 uM after 12 hrs by propidium iodide staining-based flow cytometry (reference value: 31.23%); type: functional
[50] = tested on: MDA-MB-231; test: Antiproliferative activity against human triple-negative MDA-MB-231 cells at 29 uM after 72 hrs by CellTiter-Glo assay; type: functional, cell-based
[51] = tested on: MDA-MB-231; test: Cell cycle arrest in human triple-negative MDA-MB-231 cells assessed as accumulation at G0/G1 phase at 28.5 uM after 12 hrs by propidium iodide staining-based flow cytometry (reference value: 48.36%); type: functional
[52] = tested on: MDA-MB-231; test: Cell cycle arrest in human triple-negative MDA-MB-231 cells assessed as accumulation at G2/M phase at 28.5 uM after 12 hrs by propidium iodide staining-based flow cytometry (reference value: 20.40%); type: functional

CC(C)c1ccc2c(c1)CC[C@H]1[C@](C)(CNS(=O)(=O)c3c(F)c(F)c(F)c(F)c3F)CCC[C@]21C
Activity [1]: Active | Activity [2]: 0.5% | Activity [3]: inactive | Activity [4]: Active | Activity [5]: tde | Activity [6]: Active | efflux ratio [7]: 0.8 | Activity [8]: 18.37% | fraction unbound [9]: 0.052 | Activity [10]: 20.37% | Activity [11]: Active | Activity [12]: Active | half-life [13]: 6.76 h | Papp A→B [14]: 1.96 ×10⁻⁶ cm/s | Papp [15]: 62.5 ×10⁻⁶ cm/s | half-life [16]: 37.7 h | permeability [17]: 60.4% | half-life [18]: 0.51 h | Activity [19]: tde | fraction unbound [20]: 0.007 | CLint scaled [21]: 22.3 mL/min/kg | Papp B→A [22]: 1.57 ×10⁻⁶ cm/s | Activity [23]: 16.7% | Activity [24]: 21.3% | Activity [25]: 61.5% | Activity [26]: Active | Activity [27]: Active | Activity [28]: Active | half-life [29]: 0.93 h | Activity [30]: Active | Activity [31]: 61.26% | CLint scaled [32]: 112 mL/min/kg | EC50 ([33]; MDA-MB-231, 72 h): 9 µM

CC(C)c1cc2c(c(O)c1O)[C@@]13CCCC(C)(C)[C@@H]1C[C@@H]2OC3=O [CARNOSOL]
Activity [34]: Non-toxic | Activity [35]: Non-toxic | Activity [36]: Active | Activity [37]: Active

CC(C)c1ccc2c(c1)CC[C@H]1[C@](C)(CNS(=O)(=O)c3ccc(C=O)cc3)CCC[C@]21C
Activity [1]: Active | Activity [38]: Active | Activity [39]: inactive | Activity [2]: 0.2% | Activity [40]: 63.41% | Activity [12]: Active | Activity [41]: Active | Activity [19]: tde | Activity [42]: Active | Activity [23]: 6% | Activity [24]: 3.4% | Activity [25]: 90.4% | Activity [43]: 19.7% | Activity [27]: Active | Activity [28]: Active | Activity [30]: Active | Activity [44]: 16.89%

CC1CC(OC(=O)C(O)c2ccccc2)CC(C)(C)N1C (centres undefined) [EUCATROPINE]
half-life [13]: 0.42 h | half-life [16]: 1.8 h

NC(=O)N1c2ccccc2C=Cc2ccccc21 [CARBAMAZEPINE]
efflux ratio [7]: 0.6 | Papp A→B [14]: 66.7 ×10⁻⁶ cm/s | Papp [15]: 128 ×10⁻⁶ cm/s | permeability [17]: 40.9% | Papp B→A [22]: 42.8 ×10⁻⁶ cm/s

CN[C@@H]1C[C@H]2O[C@@](C)([C@@H]1OC)n1c3ccccc3c3c4c(c5c6ccccc6n2c5c31)C(=O)NC4 [STAUROSPORINE]
Activity [2]: 0.5% | Activity [45]: 33.22% | Activity [46]: 43.5% | Activity [47]: inactive | Activity [24]: 25% | Activity [48]: 23.28% | Activity [25]: 55.7%

C=C[C@@]1(C)C=C2CC[C@@H]3[C@](C)(CCC[C@@]3(C)C(=O)O)[C@H]2CC1
Activity [33]: inactive

CC(C)c1cc2c(cc1O)[C@@]1(C)CCCC(C)(C)[C@@H]1CC2 [FERRUGINOL]
Activity [1]: Active | Activity [2]: 0.2% | Activity [34]: Non-toxic | Activity [35]: Non-toxic | Activity [49]: 29.7% | Activity [19]: tde | Activity [23]: 9.6% | Activity [24]: 4.4% | Activity [36]: Active | Activity [25]: 85.8% | Activity [50]: Active | Activity [28]: Active | Activity [51]: 50.76% | Activity [52]: 19.54% | Activity [30]: inactive
